Experimental data taken from publication PMC4332549 (ChemMedChem, 2012).
Values belong to the molecule of their own block, whether it stands above or below them. Square brackets hold non-standard residues; d marks the D form. Peptide text beside a SMILES is read from it. * marks the point of attachment. Palmitoyl = CCCCCCCCCCCCCCCC(=O)*; Ahp = NCCCCCCC(=O)O; Ahx = NCCCCCC(=O)O; Sar = CNCC(=O)O

Tests used:
[1] = target: T1, hGAL1 (human galanin receptor GalR1) (Homo sapiens, UniProt P47211); assay: Competitive binding assay, Eu-labeled galanin, time-resolved fluorescence
T1 sequence (P47211 1-349): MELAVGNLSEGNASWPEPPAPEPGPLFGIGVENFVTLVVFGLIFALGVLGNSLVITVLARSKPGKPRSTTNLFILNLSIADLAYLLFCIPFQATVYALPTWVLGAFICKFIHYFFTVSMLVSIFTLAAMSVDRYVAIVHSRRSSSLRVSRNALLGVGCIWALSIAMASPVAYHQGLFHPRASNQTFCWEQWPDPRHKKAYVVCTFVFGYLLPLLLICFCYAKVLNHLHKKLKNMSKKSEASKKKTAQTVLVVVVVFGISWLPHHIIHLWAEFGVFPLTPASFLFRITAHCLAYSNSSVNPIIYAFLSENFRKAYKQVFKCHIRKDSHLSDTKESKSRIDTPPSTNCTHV

[2] = target: T2, hGAL2 (human galanin receptor GalR2) (Homo sapiens, UniProt O43603); assay: as above
T2 sequence (O43603 1-387): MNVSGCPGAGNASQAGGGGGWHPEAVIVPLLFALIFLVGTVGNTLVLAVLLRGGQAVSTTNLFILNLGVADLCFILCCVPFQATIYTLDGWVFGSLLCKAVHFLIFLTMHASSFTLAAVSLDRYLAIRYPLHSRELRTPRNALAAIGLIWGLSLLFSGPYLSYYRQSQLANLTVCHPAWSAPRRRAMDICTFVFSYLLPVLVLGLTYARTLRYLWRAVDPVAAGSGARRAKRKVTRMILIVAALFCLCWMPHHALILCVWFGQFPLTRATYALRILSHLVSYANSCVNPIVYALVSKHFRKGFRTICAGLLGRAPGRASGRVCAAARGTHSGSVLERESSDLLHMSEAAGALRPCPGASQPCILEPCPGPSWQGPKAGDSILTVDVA

[3] = octanol-water log D, shake-flask / HPLC; cited from earlier work
Rat serum stability = assay type: in vitro ADME
Method in brief: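 Male Sprague-Dawley rat trunk-blood serum, kept at −80 °C and used within 3 months. 10 μg peptide in 1 mL pre-warmed 25% serum in 0.1 M Tris-HCl pH 7.5 at 37 °C. Sampled at 0, 30 min, 1, 2, 4 and 8 h, quenched with TCA/isopropanol at −20 °C for 20 min, then centrifuged. Intact peptide measured by reverse-phase HPLC; t1/2 fitted from ≥3 independent time-courses.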

Compound: CCCCCCCCCCCCCCCC(=O)NCCCC[C@H](NC(=O)[C@@H](CCCCN)NC(=O)[C@@H](CCCCN)NC(=O)[C@H](Cc1ccc(O)cc1)NC(=O)CNC(=O)[C@H](C)NC(=O)[C@H](CO)NC(=O)[C@H](CC(N)=O)NC(=O)[C@H](CC(C)C)NC(=O)[C@@H](NC(=O)[C@H](Cc1c[nH]c2ccccc12)NC(=O)CNC)[C@@H](C)O)C(=O)N[C@H](CCCCN)C(N)=O [D-[des-LLGP]Gal-B2] (H-[Sar]WTLNSAGY[dK][dK]K(Palmitoyl)[dK]-NH2)
Ki [1]: ≥ 30 µM

Compound: CCCCCCCCCCCCCCCC(=O)NCCCC[C@H](NC(=O)[C@H](CCCCN)NC(=O)[C@H](CCCCN)NC(=O)[C@@H]1CCCN1C(=O)CNC(=O)[C@H](CC(C)C)NC(=O)[C@H](CC(C)C)NC(=O)[C@H](Cc1ccc(O)cc1)NC(=O)CNC(=O)[C@H](C)NC(=O)[C@H](CO)NC(=O)[C@H](CC(N)=O)NC(=O)[C@H](CC(C)C)NC(=O)[C@@H](NC(=O)[C@H](Cc1c[nH]c2ccccc12)NC(=O)CNC)[C@@H](C)O)C(=O)N[C@@H](CCCCN)C(N)=O [Gal-B2]
log D [3]: 1.24
increase of t1/2 compared to Gal(1-16) (Rat serum stability; rat serum): 80 fold

Compound: CCCCCCCCCCCCCCCC(=O)NCCCC[C@H](NC(=O)[C@@H](CCCCN)NC(=O)[C@@H](CCCCN)NC(=O)CCCCCCNC(=O)[C@H](Cc1ccc(O)cc1)NC(=O)CNC(=O)[C@H](C)NC(=O)[C@H](CO)NC(=O)[C@H](CC(N)=O)NC(=O)[C@H](CC(C)C)NC(=O)[C@@H](NC(=O)[C@H](Cc1c[nH]c2ccccc12)NC(=O)CNC)[C@@H](C)O)C(=O)N[C@H](CCCCN)C(N)=O [D-Gal(7-Ahp)-B2] (H-[Sar]WTLNSAGY[Ahp][dK][dK]K(Palmitoyl)[dK]-NH2)
half-life at 10 µg/mL (Rat serum stability; male, Sprague-Dawley, rat, 25% rat serum, pH 7.5): > 10 h

Further lines, results first:

Ki [1]: ≥ 30 µM
Ki [2]: 27.4 µM
Compound: CCCCCCCCCCCCCCCC(=O)NCCCC[C@H](NC(=O)[C@H](CCCCN)NC(=O)[C@H](CCCCN)NC(=O)[C@H](Cc1ccc(O)cc1)NC(=O)CNC(=O)[C@H](C)NC(=O)[C@H](CO)NC(=O)[C@H](CC(N)=O)NC(=O)[C@H](CC(C)C)NC(=O)[C@@H](NC(=O)[C@H](Cc1c[nH]c2ccccc12)NC(=O)CNC)[C@@H](C)O)C(=O)N[C@@H](CCCCN)C(N)=O [[des-LLGP]Gal-B2] (H-[Sar]WTLNSAGYKKK(Palmitoyl)K-NH2)

Ki [1]: 1.17 ± 0.3 µM
Compound: CCCCCCCCCCCCCCCC(=O)NCCCC[C@H](NC(=O)[C@H](CCCCN)NC(=O)[C@H](CCCCN)NC(=O)CCCCCNC(=O)[C@H](Cc1ccc(O)cc1)NC(=O)CNC(=O)[C@H](C)NC(=O)[C@H](CO)NC(=O)[C@H](CC(N)=O)NC(=O)[C@H](CC(C)C)NC(=O)[C@@H](NC(=O)[C@H](Cc1c[nH]c2ccccc12)NC(=O)CNC)[C@@H](C)O)C(=O)N[C@@H](CCCCN)C(N)=O [L-Gal(6-Ahx)-B2] (H-[Sar]WTLNSAGY[Ahx]KKK(Palmitoyl)K-NH2)
